Activity calls are given as the source filed them. No cut-off for these calls is given here.
How the values were obtained:
Escherichia coli [1] = assay: Effect on intracellular H33342 accumulation in Escherichia coli AG100A delta acrAB mutant at 16 ug/ml after 60 mins by accumulation assay; assay type: functional
In short: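 Cells grown in Luria broth at 37 °C, 200 rpm to OD600 1.0, then washed twice in PBS and diluted in glucose-free PBS to OD600 0.3. H33342 was used at 2.5 μM with 22 mM glucose at 37 °C and allowed to accumulate for ~30 min. Compound was then added and fluorescence (Ex 350/Em 460 nm) followed for 60 min. Values are the mean RFU of the final 4 min, after media-plus-compound background was subtracted. Run in duplicate, n = 8.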

Escherichia coli [2] = assay: Potentiation of tetracycline-induced antibacterial activity Escherichia coli transformed with plasmid carrying MG1655 deltaBC/pXYM by p-iodonitrotetrazolium chloride colorimetric assay; assay type: functional
Escherichia coli [3] = assay: Potentiation of chloramphenicol-induced antibacterial activity Escherichia coli transformed with plasmid carrying MG1655 deltaBC/pXYM assessed as chloramphenicol MIC by p-iodonitrotetrazolium chloride colorimetric assay; assay type: functional
In short: (§1)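 Checkerboard microdilution in Mueller-Hinton broth: two-fold dilutions of antibiotic crossed with dilutions of test compound above, at and below their MICs. Growth was read by INT colorimetric assay, with MIC as the lowest concentration showing no visible growth. FICs and FIC index were derived from these MICs. ΔBC/pABM and ΔBC/pXYM strains were grown with 100 μg/mL ampicillin and 1 mM IPTG.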

Escherichia coli [4] = assay: Potentiation of tetracycline-induced antibacterial activity Escherichia coli transformed with plasmid carrying MG1655 deltaBC/pABM by p-iodonitrotetrazolium chloride colorimetric assay; assay type: functional
Escherichia coli K-12 [5] = assay: Inhibition of AcrAB-TolC pump in Escherichia coli K-12 AG100 assessed as increase in H33342 accumulation at 64 ug/ml after 60 mins by accumulation assay
Escherichia coli [6] = assay: Potentiation of erythromycin-induced antibacterial activity Escherichia coli transformed with plasmid carrying MG1655 deltaBC/pABM by p-iodonitrotetrazolium chloride colorimetric assay; assay type: functional
Escherichia coli [7] = assay: Potentiation of ciprofloxacin-induced antibacterial activity Escherichia coli AG102 overexpressing AcrAB-TolC by p-iodonitrotetrazolium chloride colorimetric assay; assay type: functional
Escherichia coli [8] = assay: Potentiation of levofloxacin-induced antibacterial activity Escherichia coli transformed with plasmid carrying MG1655 deltaBC/pABM MIC by p-iodonitrotetrazolium chloride colorimetric assay; assay type: functional
Escherichia coli [9] = assay: Potentiation of ciprofloxacin-induced antibacterial activity Escherichia coli transformed with plasmid carrying MG1655 deltaBC/pABM by p-iodonitrotetrazolium chloride colorimetric assay; assay type: functional
Escherichia coli K-12 [10] = assay: Inhibition of AcrAB-TolC pump in Escherichia coli K-12 AG100 assessed as increase in intracellular H33342 fluorescence at 4 ug/ml after 60 mins by efflux inhibition assay; assay type: cell-based
In short: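 Washed AG100 cells loaded for 60 min with 2.5 μM H33342 plus compound (no glucose, 25 °C). They were then pelleted, resuspended in ice-cold PBS and re-exposed to the same compound concentrations with or without glucose at 37 °C. Fluorescence (Ex 350/Em 460) followed for 30 min, no-glucose values subtracted, data normalized to loaded cells.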

Escherichia coli [11] = assay: Effect on intracellular H33342 accumulation in Escherichia coli AG100A delta acrAB mutant at 4 ug/ml after 60 mins by accumulation assay; assay type: functional
In short: (§2)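 AG100 (wild-type K-12) or AG100A (ΔacrAB) grown in Luria broth at 37 °C and 200 rpm to OD600 1.0, PBS-washed, diluted to OD600 0.3. Cells given 2.5 μM H33342 with 22 mM glucose at 37 °C for ~30 min until stable, then compound (0.06–64 μg/mL) added. Fluorescence (Ex 350/Em 460) read for 60 min, background subtracted. Final 4 time points averaged; one-way ANOVA/Dunnett vs Hoechst-only; n = 8.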

Escherichia coli [12] = assay: Potentiation of chloramphenicol-induced antibacterial activity Escherichia coli transformed with plasmid carrying MG1655 deltaBC/pABM assessed as chloramphenicol MIC by p-iodonitrotetrazolium chloride colorimetric assay; assay type: functional; in short: as §1
Escherichia coli [13] = assay: Effect on intracellular H33342 accumulation in Escherichia coli AG100A after 60 mins by efflux inhibition assay; assay type: functional, organism-based
In short: (§3)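 AG100 (wild-type K-12) or AG100A (ΔacrAB) cells were grown in Luria broth at 37 °C and 200 rpm to OD600 1.0, PBS-washed and diluted to OD600 0.3. Cells took up 2.5 μM Hoechst 33342 with 22 mM glucose at 37 °C for about 30 min, then compound (0.06–64 μg/mL) or PAβN (15.6 μg/mL) was added. Fluorescence (Ex 350/Em 460 nm) was followed for 60 min and corrected for background. The last four time points were compared to dye-only control by ANOVA with Dunnett's test, run in duplicate.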

Escherichia coli [14] = assay: Potentiation of chloramphenicol-induced antibacterial activity Escherichia coli transformed with plasmid carrying MG1655 deltaBC/pABM by p-iodonitrotetrazolium chloride colorimetric assay; assay type: functional
Escherichia coli K-12 [15] = assay: Inhibition of AcrAB-TolC pump in Escherichia coli K-12 AG100 assessed as increase in intracellular H33342 fluorescence at 0.06 ug/ml after 60 mins by efflux inhibition assay; assay type: cell-based; in short: as §3
Escherichia coli [16] = assay: Potentiation of piperacillin-induced antibacterial activity Escherichia coli transformed with plasmid carrying MG1655 deltaBC/pXYM assessed as piperacillin MIC by p-iodonitrotetrazolium chloride colorimetric assay; assay type: functional; in short: as §1
Escherichia coli [17] = assay: Potentiation of kanamycin-induced antibacterial activity Escherichia coli AG102 overexpressing AcrAB-TolC by p-iodonitrotetrazolium chloride colorimetric assay; assay type: functional
Escherichia coli [18] = assay: Potentiation of erythromycin-induced antibacterial activity Escherichia coli transformed with plasmid carrying MG1655 deltaBC/pABM assessed as erythromycin MIC by p-iodonitrotetrazolium chloride colorimetric assay; assay type: functional; in short: as §1
Escherichia coli K-12 [19] = assay: Inhibition of AcrAB-TolC pump in Escherichia coli K-12 AG100 assessed as […] at 16 ug/ml after 60 mins by accumulation assay; in short: as §2
Escherichia coli [20] = assay: Potentiation of chloramphenicol-induced antibacterial activity Escherichia coli AG102 overexpressing AcrAB-TolC by p-iodonitrotetrazolium chloride colorimetric assay; assay type: functional
Escherichia coli K-12 [21] = assay: Inhibition of AcrAB-TolC pump in Escherichia coli K-12 AG100 assessed as increase in intracellular H33342 fluorescence at 16 ug/ml after 60 mins by efflux inhibition assay; assay type: cell-based; in short: as §3
Escherichia coli [22] = assay: Potentiation of tetracycline-induced antibacterial activity Escherichia coli AG102 overexpressing AcrAB-TolC by p-iodonitrotetrazolium chloride colorimetric assay; assay type: functional
Escherichia coli K-12 [23] = assay: Inhibition of AcrAB-TolC pump in Escherichia coli K-12 AG100 assessed as […] at 0.06 ug/ml after 60 mins by accumulation assay; in short: as §2
Escherichia coli K-12 [24] = assay: Inhibition of AcrAB-TolC pump in Escherichia coli K-12 AG100 assessed as increase in intracellular H33342 fluorescence at 64 ug/ml after 60 mins by efflux inhibition assay; assay type: cell-based; in short: as §3
Escherichia coli [25] = assay: Potentiation of kanamycin-induced antibacterial activity Escherichia coli transformed with plasmid carrying MG1655 deltaBC/pXYM assessed as kanamycin MIC by p-iodonitrotetrazolium chloride colorimetric assay; assay type: functional; in short: as §1

O=C1NC(=O)C(Br)=C1Br
RFU (Escherichia coli [1]): 1100
fractional inhibitory concentration index (FICI) (Escherichia coli [2]): 0.58
MIC (Escherichia coli [3]): 64 µg/mL
fractional inhibitory concentration index (FICI) (Escherichia coli [4]): 1
RFU (Escherichia coli K-12 [5]): 1200
fractional inhibitory concentration index (FICI) (Escherichia coli [6]): 0.19
fractional inhibitory concentration index (FICI) (Escherichia coli [7]): 0.5
fractional inhibitory concentration index (FICI) (Escherichia coli [8]): 0.75
fractional inhibitory concentration index (FICI) (Escherichia coli [9]): 0.75
RFU (Escherichia coli K-12 [10]): -101
RFU (Escherichia coli [11]): 1200
MIC (Escherichia coli [12]): 128 µg/mL
inhibition (Escherichia coli [13]): inactive
fractional inhibitory concentration index (FICI) (Escherichia coli [14]): 0.75
RFU (Escherichia coli K-12 [15]): -422
MIC (Escherichia coli [16]): 256 µg/mL
fractional inhibitory concentration index (FICI) (Escherichia coli [17]): 0.27
MIC (Escherichia coli [18]): 64 µg/mL
RFU (Escherichia coli K-12 [19]): 1170
fractional inhibitory concentration index (FICI) (Escherichia coli [20]): 0.5
RFU (Escherichia coli K-12 [21]): -34
fractional inhibitory concentration index (FICI) (Escherichia coli [22]): 0.31
RFU (Escherichia coli K-12 [23]): 758
RFU (Escherichia coli K-12 [24]): -68
MIC (Escherichia coli [25]): 32 µg/mL
